Measurements: ChEMBL document CHEMBL1144937, “A specific mechanism of nonspecific inhibition” (J Med Chem, 2003)
pIC50: −log10 of the molar value.

Assays:
[1] = target: Beta-lactamase (Escherichia coli K-12) (UniProt P00811); conditions: 30 uM
[2] = target: Beta-lactamase (Escherichia coli K-12) (UniProt P00811); test: Percentage inhibition against beta-Lactamase in the presence of detergent 0.01% Triton X-100 was determined at a concentration of 25 uM
Procedure, shortened: (§1)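 AmpC β-lactamase (E. coli-expressed, purified) assayed in 50 mM KPi, pH 7.0, at room temperature. Enzyme and inhibitor preincubated 5 min before substrate addition. Inhibitors were typically diluted from 10 mM DMSO stocks into KPi. Where present, Triton X-100 was at 0.01% final, from a 1% (v/v) stock in 50 mM KPi freshly prepared daily.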

[3] = target: Beta-lactamase (Escherichia coli K-12) (UniProt P00811); test: Percentage inhibition against beta-Lactamase in the absence of detergent Triton X-100 was determined at a concentration of 25 uM
Procedure, shortened: as §1

[4] = target: Beta-lactamase (Escherichia coli K-12) (UniProt P00811); test: Percentage inhibition of Beta-lactamase at KPi (Potassium Phosphate) stock concentration of 5.9 uM
Procedure, shortened: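 Compound dissolved directly in 50 mM KPi with no DMSO, stock level set by UV–vis spectra correlated with DMSO-diluted solutions. Tested against AmpC β-lactamase in 50 mM KPi, pH 7.0, room temperature, with 5 min enzyme–inhibitor preincubation. Value reported as percent inhibition.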

[5] = target: Beta-lactamase (Escherichia coli K-12) (UniProt P00811); test: Percentage inhibition against beta-Lactamase in the presence of detergent 0.01% Triton X-100 was determined at a concentration of 0.6 uM
Procedure, shortened: (§2)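 AmpC β-lactamase (expressed and purified from E. coli) assayed in 50 mM KPi, pH 7.0, at room temperature. Enzyme and inhibitor were preincubated for 5 min before the nitrocefin substrate (200 μM) was added, and hydrolysis was followed kinetically. For the detergent lines, Triton X-100, made fresh daily as a 1% (v/v) stock in 50 mM KPi, was used at a final 0.01%.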

[6] = target: Beta-lactamase (Escherichia coli K-12) (UniProt P00811); test: Percentage inhibition against beta-Lactamase in the absence of detergent Triton X-100 was determined at a concentration of 0.6 uM
Procedure, shortened: as §2

[7] = target: Beta-lactamase (Escherichia coli K-12) (UniProt P00811); test: Percentage inhibition against beta-Lactamase in the absence of detergent Triton X-100 was determined at a concentration of 20 uM
Procedure, shortened: as §2

[8] = target: Beta-lactamase (Escherichia coli K-12) (UniProt P00811); test: Percentage inhibition against beta-Lactamase in the presence of detergent 0.01% Triton X-100 was determined at a concentration of 20 uM
Procedure, shortened: as §2

Beta-lactamase [9] = target: T1, Beta-lactamase (Escherichia coli K-12, UniProt P00811); test: Inhibitory activity against Amp C beta-Lactamase
Beta-lactamase [10] = target: T1, Beta-lactamase; test: Inhibitory activity against Beta-lactamase from DMSO stock was determined
[11] = target: Beta-lactamase (Escherichia coli K-12) (UniProt P00811); test: Percentage inhibition against beta-Lactamase in the presence of detergent 0.01% Triton X-100 was determined at a concentration of 5 uM
Procedure, shortened: as §1

[12] = target: Beta-lactamase (Escherichia coli K-12) (UniProt P00811); test: Percentage inhibition against beta-Lactamase in the absence of detergent Triton X-100 was determined at a concentration of 5 uM
Procedure, shortened: as §1

Chain of Beta-lactamase (Escherichia coli K-12) (P00811 whole entry): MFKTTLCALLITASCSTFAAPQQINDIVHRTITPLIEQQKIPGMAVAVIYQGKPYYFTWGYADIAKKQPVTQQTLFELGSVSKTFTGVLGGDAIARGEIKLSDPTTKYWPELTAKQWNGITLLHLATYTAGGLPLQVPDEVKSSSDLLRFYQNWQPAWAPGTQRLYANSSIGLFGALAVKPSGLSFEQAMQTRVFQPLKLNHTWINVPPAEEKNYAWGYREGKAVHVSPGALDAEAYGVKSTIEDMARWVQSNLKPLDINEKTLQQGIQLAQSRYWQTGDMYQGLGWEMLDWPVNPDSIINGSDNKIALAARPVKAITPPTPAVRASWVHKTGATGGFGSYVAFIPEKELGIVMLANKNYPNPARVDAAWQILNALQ
T1 sequence (P00811 whole entry): as above

Molecule `O=S(=O)(O)c1cc(O)c(/N=N/c2ccc3ccccc3c2O)c2ccccc12` has an inhibition [1] of 68%.
`O=c1c(O)c(-c2ccc(O)c(O)c2)oc2cc(O)cc(O)c12` showed an inhibition [2] of 25%, an inhibition [3] of 68% and an inhibition [4] of 43%.
`OB(O)c1cc2ccccc2s1` was tested, and the inhibition [5] was 86% and the inhibition [6] was 87%.
`Oc1ccc(/N=N/c2ccc(Br)cc2)cc1` was tested, and the inhibition [7] was 91% and the inhibition [8] was 10%.
Work on `COC(=O)C1=C(C)NC(C)=C(C(=O)OCCN(C)Cc2ccccc2)C1c1cccc([N+](=O)[O-])c1` (configuration not stated) [NICARDIPINE] yielded a pIC50 (Beta-lactamase [9]) of 4.70 and a pIC50 (Beta-lactamase [10]) of 4.70.
`CC(=O)c1c(O)c(C)c(O)c(Cc2c(O)c3c(c(C(=O)/C=C/c4ccccc4)c2O)OC(C)(C)C=C3)c1O` [ROTTLERIN] gave an inhibition [11] of 5%, a pIC50 (Beta-lactamase [9]) of 5.92 and an inhibition [12] of 90%.
`O=C1NCc2c1c1c3ccccc3[nH]c1c1[nH]c3ccccc3c21` [STAUROSPORINONE] gave an inhibition [7] of 80%, an inhibition [8] of 17% and a pIC50 (Beta-lactamase [9]) of 5.10.
For `Clc1ccc(CSC(Cn2ccnc2)c2ccc(Cl)cc2Cl)cc1` (configuration not stated) [SULCONAZOLE], the pIC50 (Beta-lactamase [9]) was 4.85.
